Activity calls are given as the source filed them. No cut-off for these calls is given here.
Columns and labels:
[1] = Inhibition of human protein farnesyltransferase using dansyl peptide containing CAAX as substrate in presence of farnesyl pyrophosphate after 15 mins by fluorescence assay
[2] = tested on: ASPC1; test: Antiproliferative activity against human AsPC1 cells expressing K-Ras mutant at 0.5 to 10 uM after 2 days by trypan blue staining based assay; format: functional, cell-based
How it was run: (§1)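 Cells (AsPC-1, K-Ras mutant; or BxPC-3) were seeded at 1.0 × 10^4 per well and grown 1 d at 37 °C. The disulfide prodrug form was then added, and cells were incubated 2 days. At 0, 1 and 2 days after addition, cells were detached and stained with 0.4% trypan blue. Unstained (living) cells were counted.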

[3] = tested on: ASPC1; test: Antiproliferative activity against human AsPC1 cells expressing K-Ras mutant at 10 uM after 1 day in presence of DTT by trypan blue staining based assay; format: functional, cell-based
[4] = tested on: BXPC-3; test: Antiproliferative activity against human BxPC3 cells at 0.5 to 10 uM after 2 days by trypan blue staining based assay; format: functional, cell-based; how it was run: as §1
[5] = tested on: ASPC1; test: Antiproliferative activity against human AsPC1 cells expressing K-Ras mutant after 2 days by trypan blue staining based assay; format: functional, cell-based; how it was run: as §1
[6] = species: Homo sapiens; test: Inhibition of human protein farnesyltransferase assessed as enzyme activity in presence of Zn2+ ions (reference value: 49%); set-up: scale not given: the % may be the effect or the level left
[7] = species: Homo sapiens; test: Inhibition of human protein farnesyltransferase assessed as enzyme activity in presence of Cu2+ ions (reference value: 49%); set-up: scale not given: the % may be the effect or the level left
[8] = species: Homo sapiens; test: Inhibition of human protein farnesyltransferase assessed as enzyme activity in presence of Fe2+ ions (reference value: 49%); set-up: scale not given: the % may be the effect or the level left
[9] = species: Homo sapiens; test: Inhibition of human protein farnesyltransferase assessed as enzyme activity in presence of Ni2+ ions (reference value: 49%); set-up: scale not given: the % may be the effect or the level left
[10] = species: Homo sapiens; test: Inhibition of human protein farnesyltransferase assessed as enzyme activity in presence of Co2+ ions (reference value: 49%); set-up: scale not given: the % may be the effect or the level left
[11] = species: Homo sapiens; test: Inhibition of human protein farnesyltransferase assessed as enzyme activity in presence of Ca2+ ions (reference value: 49%); set-up: scale not given: the % may be the effect or the level left

Compound: CC(C)=CCC/C(C)=C/CC/C(C)=C/COC(=O)Nc1cc(CNCCS)nc(CNCCS)c1
- IC50 [1]: 900 nM
- Activity [2]: Active
- Activity [3]: Active
- Activity [4]: Active

Compound: CCCCCCCCCCCCOC(=O)Nc1cc(CNCCS)nc(CNCCS)c1
- IC50 [1]: 2000 nM
- Activity [5]: Dose-dependent effect
- Activity [3]: Active

Compound: SCCNCc1cc(-c2cccc3ccccc23)cc(CNCCS)n1
- Activity [6]: 100%
- Activity [7]: 47%
- Activity [8]: 38%
- Activity [9]: 67%
- Activity [10]: 66%
- Activity [11]: 48%

From ChEMBL document CHEMBL4052723, “A novel inhibitor of farnesyltransferase with a zinc site recognition moiety and a farnesyl group” (Bioorg Med Chem Lett, 2017)
